According to publication PMC8603004 (EFSA Journal, 2021):
“And” between values parts separate entries of the source, which are not always exact repeats. Equal values may be shown once.

Assays:
[1] = Incubation of 14C‐3‐NOP in liver fractions; format: in vitro ADME; conditions: Sprague-Dawley, rat, liver cytosol
Procedure, shortened: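 14C-labelled test compound was incubated with or without NAD+ in liver S9, cytosol and microsomes from Sprague–Dawley rat, Wistar Han rat, Beagle dog and human. Aliquots were taken at several time points and the proteins precipitated. Supernatants were analysed by liquid scintillation counting and radio-HPLC, and half-life was derived from the time course.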

[2] = First in vivo toxicokinetic study; parameters: species or system male Wistar rats
Procedure, shortened: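 Male Wistar rats received a single oral dose of 500 mg/kg bw 14C-labelled test compound under OECD TG 417 and were killed 48 h post-dose. Total radioactivity was measured in plasma, excreta and selected organs and tissues. Tissue levels were expressed as μg test-compound-eq/g and recovery as % of applied dose.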

[3] = Mass balance with volatile trapping and tissue distribution study; format: in vivo, male Wistar rats
Procedure, shortened: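 Mass balance under OECD TG 417 in male Wistar rats given a single oral dose of 500 mg/kg bw 14C-labelled test compound. Rats were housed individually in air-tight glass metabolism cages. Volatiles were adsorbed in trapping solutions over 0–8 h and 8–24 h, and urine and faeces were collected over 0–24 h. Tissues, carcass and GI contents were taken at 24 h and results expressed as % of dose.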

[4] = ADME of 14C‐3‐NOP following single or multiple oral administration; format: in vivo, rat; conditions: for Radioactivity in plasma 48 h after the last dose: 50 mg/kg bw for five days
[5] = test system: Salmonella Typhimurium (TA98, TA100, TA1535 and TA1537) and Escherichia coli WP2uvrA; test: Bacterial reverse mutation assays; format: cell-based; conditions: up to 5,000 μg/plate, with or without S9‐mix
[6] = test system: human peripheral blood lymphocytes; test: In vitro micronucleus assay; format: cell-based
CByB6F1 Hybrid mice = test: 28‐day oral gavage study with toxicokinetic evaluation of NOPA; format: in vivo
Wistar rats [7] = test: 2‐year carcinogenicity study; format: in vivo
Wistar rats [8] = test: Prenatal developmental toxicity study; conditions: rat, in vivo
[9] = Octanol–water partition coefficient; format: physicochemical
Incubation of = conditions: for 3‐NOP concentration remaining at t = 24 h: 38°C
[10] = single 50 mg/kg bw, males, 48 h
[11] = trial iii, 500 mg/kg bw, 1 h, females
[12] = trial iii, 500 mg/kg bw, 1 h, males
[13] = trial iv, 5 x 50 mg/kg bw, 48 h after last administration, females
[14] = trial iv, 5 x 50 mg/kg bw, 48 h after last dose, males
[15] = males, 700 mg/kg bw per day (control 0/10)

O=[N+]([O-])OCCCO [3‐NOP, propan‐1,3‐diol‐mononitrate]
half-life [1]: 42 min | Mean overall recovery of the radioactivity applied ([2]; 48 h): 28% | Radioactivity recovered from tissues, organs and carcass ([2]; 48 h): 5.5 % of the dose | Radioactivity remaining in gastrointestinal content ([2]; 48 h): 0.2 % of the dose | Radioactivity concentration in adrenal glands ([2]; 48 h after 500 mg/kg bw): 113.9 μg 3‐NOP‐eq/g | Radioactivity concentration in brain ([2]; 48 h after 500 mg/kg bw): 31.2 μg NOP‐eq/g | Radioactivity concentration in fat ([2]; 48 h after 500 mg/kg bw): 23.5 μg NOP‐eq/g | Radioactivity concentration in kidney ([2]; 48 h after 500 mg/kg bw): 71.6 μg 3‐NOP‐eq/g | Radioactivity concentration in liver ([2]; 48 h after 500 mg/kg bw): 139.6 μg 3‐NOP‐eq/g | Radioactivity concentration in muscle ([2]; 48 h after 500 mg/kg bw): 27.1 μg NOP‐eq/g | Radioactivity recovered in total excreta ([2]; at 48 h): 20 % of the dose | Radioactivity recovered in urine ([2]; first 24 h): 17.6 % of the dose | Radioactivity recovered in urine ([2]; interval 24‐48 h): 0.3 % of the dose | Cmax radioactivity in plasma ([2]; single oral 500 mg/kg bw): about 600 μg 3‐NOP‐eq/g | Radioactivity in plasma after 48 h ([2]; single oral 500 mg/kg bw): 27 μg 3‐NOP‐eq/g | Time of Cmax radioactivity in plasma ([2]; single oral 500 mg/kg bw): 1 h | Radioactivity excreted in faeces ([2]; within 48 h): 2.3 % of the dose | Radioactivity exhaled ([3]; 0 to 8 h post‐dose): 64.3% | Dose recovered in faeces ([3]; 0 to 24 h): 1.2 % of the dose | Dose recovered in urine ([3]; 0 to 24 h): 9.8 % of the dose | Radioactivity exhaled ([3]; 8 to 24 h post‐dose): 13.0% | Dose in the gastrointestinal tract content ([3]; 24 h): 0.5 % of the dose | Dose remaining in the tissues and carcass ([3]; 24 h): 7.7 % of the dose | Overall recovery of radioactivity ([3]; 24 h): 99.3% | Dose recovered from the volatile traps (almost all as 14CO2) ([3]; 24 h after single oral 500 mg/kg bw): 77.4 % of the dose | Mean concentration of radioactive compounds in blood ([3]; 24 h post‐dose): 48.7 μg 3‐NOP‐eq/g | Radioactivity concentration in adrenal glands ([3]; 24 h post‐dose): 159.3 μg 3‐NOP‐eq/g | Radioactivity concentration in brain ([3]; 24 h post‐dose): 24.8 μg 3‐NOP‐eq/g | Radioactivity concentration in fat ([3]; 24 h post‐dose): 58.9 μg 3‐NOP‐eq/g | Radioactivity concentration in kidney ([3]; 24 h post‐dose): 118.4 μg 3‐NOP‐eq/g | Radioactivity concentration in liver ([3]; 24 h post‐dose): 184.5 μg 3‐NOP‐eq/g | Radioactivity concentration in muscle ([3]; 24 h post‐dose): 42.4 μg 3‐NOP‐eq/g | Parent compound in the stomach and caecum ([4]; 500 mg/kg, 1 h, females): 70 % of administered dose | Parent compound in the stomach and caecum ([4]; 500 mg/kg, 1 h, males): 83 % of administered dose | Parent compound in the liver ([4]; 500 mg/kg, 1 h, two values given, sexes not named): 3.5 % of TRR | Total mean recovery of administered radioactivity ([4]; single 50 mg/kg bw, females): 91.1% | Urinary excretion, mean ([4]; single 50 mg/kg bw, females): 4.8% | Mean radioactivity in plasma 48 h after dosing ([4]; single 50 mg/kg bw, females, 50 mg/kg): 4.2 μg 3‐NOP‐eq/mL and 4.22 μg 3‐NOP‐eq/mL | Total mean recovery of administered radioactivity ([4]; single 50 mg/kg bw, males): 95.9% | Urinary excretion, mean ([4]; single 50 mg/kg bw, males): 6.3% | Administered radioactivity recovered in expired air ([4]; single 50 mg/kg bw, males and females): about 80% | Mean concentration of TR in adrenals [4, 10]: 19.5 μg 3‐NOP‐eq/g | Mean concentration of TR in bone marrow [4, 10]: 14.3 μg 3‐NOP‐eq/g | Mean concentration of TR in kidneys [4, 10]: 10.9 μg 3‐NOP‐eq/g | Mean concentration of TR in liver [4, 10]: 12.6 μg 3‐NOP‐eq/g | Mean radioactivity in plasma 48 h after dosing ([4]; single 50 mg/kg bw, males, 50 mg/kg): 7.0 μg 3‐NOP‐eq/mL and 7.03 μg 3‐NOP‐eq/mL | Administered radioactivity recovered in expired air ([4]; single 500 mg/kg bw, females): 61.7% | Total mean recovery of administered radioactivity ([4]; single 500 mg/kg bw, females): 85.3% | Urinary excretion, mean ([4]; single 500 mg/kg bw, females): 13.1% | Mean radioactivity in plasma 48 h after dosing ([4]; single 500 mg/kg bw, females, 500 mg/kg): 34.5 μg 3‐NOP‐eq/mL and 34.47 μg 3‐NOP‐eq/mL | Administered radioactivity recovered in expired air ([4]; single 500 mg/kg bw, males): 73.5% | Total mean recovery of administered radioactivity ([4]; single 500 mg/kg bw, males): 93.2% | Urinary excretion, mean ([4]; single 500 mg/kg bw, males): 11.3% | Mean radioactivity in plasma 48 h after dosing ([4]; single 500 mg/kg bw, males, 500 mg/kg): 51.9 μg 3‐NOP‐eq/mL and 51.92 μg 3‐NOP‐eq/mL | Mean concentration of TR in plasma ([4]; trial iii, 500 mg/kg bw, 15 min, females): 477 μg 3‐NOP‐eq/mL | Mean concentration of TR in plasma ([4]; trial iii, 500 mg/kg bw, 15 min, males): 396 μg 3‐NOP‐eq/mL | Mean concentration of TR in plasma ([4]; trial iii, 500 mg/kg bw, 45 min, females): 629 μg 3‐NOP‐eq/mL | Mean concentration of TR in plasma ([4]; trial iii, 500 mg/kg bw, 45 min, males): 512 μg 3‐NOP‐eq/mL | Mean concentration of TR in plasma [4, 11]: 583 μg 3‐NOP‐eq/mL | TR in kidneys [4, 11]: 865 μg 3‐NOP‐eq/g | TR in liver [4, 11]: 622 μg 3‐NOP‐eq/g | Mean TR in kidneys [4, 12]: 636 μg 3‐NOP‐eq/g | Mean TR in liver [4, 12]: 655 μg 3‐NOP‐eq/g | Mean TR in lungs [4, 12]: 494 μg 3‐NOP‐eq/g | Mean TR in pancreas [4, 12]: 471 μg 3‐NOP‐eq/g | Mean concentration of TR in plasma [4, 12]: 467 μg 3‐NOP‐eq/mL | Time of TR max in plasma ([4]; trial iii, 500 mg/kg bw, all animals): 45 min | Radioactivity in plasma 48 h after the last dose ([4]; trial iv, females): 11.7 μg 3‐NOP‐eq/mL | Radioactivity in plasma 48 h after the last dose ([4]; trial iv, males): 14.4 μg 3‐NOP‐eq/mL | TR in adrenals [4, 13]: 57.0 μg 3‐NOP‐eq | TR in bone marrow [4, 13]: 21.3 μg 3‐NOP‐eq/g | TR in kidneys [4, 13]: 30.0 μg 3‐NOP‐eq | TR in liver [4, 13]: 32.3 μg 3‐NOP‐eq | TR in lungs [4, 13]: 20.7 μg 3‐NOP‐eq/g | TR in ovaries [4, 13]: 35.7 μg 3‐NOP‐eq | TR in pancreas [4, 13]: 21.6 μg 3‐NOP‐eq/g | TR in renal fat [4, 13]: 34.1 μg 3‐NOP‐eq | TR in spleen [4, 13]: 20.1 μg 3‐NOP‐eq/g | TR in thymus [4, 13]: 24.7 μg 3‐NOP‐eq/g | TR in adrenals [4, 14]: 51.2 μg 3‐NOP‐eq/g | TR in bone marrow [4, 14]: 34.1 μg 3‐NOP‐eq/g | TR in epididymis [4, 14]: 18.2 μg 3‐NOP‐eq/g | TR in kidneys [4, 14]: 34.8 μg 3‐NOP‐eq/g | TR in liver [4, 14]: 34.9 μg 3‐NOP‐eq/g | TR in lungs [4, 14]: 18.7 μg 3‐NOP‐eq/g | TR in pancreas [4, 14]: 20.0 μg 3‐NOP‐eq/g | TR in prostate [4, 14]: 24.6 μg 3‐NOP‐eq/g | TR in spleen [4, 14]: 22.9 μg 3‐NOP‐eq/g | TR in thymus [4, 14]: 28.5 μg 3‐NOP‐eq/g | Mean cumulative excretion via the expired air ([4]; trial iv, 48 h after the last dose): about 70 % of the total administered radioactivity | Radioactivity in carcass ([4]; trial iv, females): 3.6% | Total mean recovery of the administered radioactivity ([4]; trial iv, females): 83.1% | Radioactivity in carcass ([4]; trial iv, males): 3.5% | Total mean recovery of the administered radioactivity ([4]; trial iv, males): 86.4% | Revertant colonies [5]: No increase in the mean number of revertant colonies | Frequency of micronuclei ([6]; 164, 512 and 1,211 μg/mL, with and without S9‐mix): no increase in the frequency of micronuclei | Cytotoxicity ([6]; up to 1,211 μg/mL): No cytotoxicity | Reduction in mean overall food consumption (CByB6F1 Hybrid mice; 700 mg/kg bw per day, vs control): 6% | NOAEL (CByB6F1 Hybrid mice; blood biochemical changes at 300 mg/kg bw per day): 100 mg 3‐NOP/kg bw per day | Decrease of absolute thymus weight (CByB6F1 Hybrid mice; males, 700 mg/kg bw per day): 22% | Decrease of relative thymus weight (CByB6F1 Hybrid mice; males, 700 mg/kg bw per day): 23% | Incidence of mild inflammation of the eye striated muscle (CByB6F1 Hybrid mice; [15]): 4/10 | Incidence of minimal to mild adrenal cortical vacuolation (CByB6F1 Hybrid mice; [15]): 4/10 | NOAEL (Wistar rats [7]; benign gastrointestinal mesenchymal tumours in small intestines): 100 mg 3‐NOP/kg bw per day | Benign mesenchymal cell tumours (PWG) (Wistar rats [7]; females, 300 mg/kg bw per day): three | Maternal NOAEL (Wistar rats [8]): 300 mg/kg bw per day | Skin sensitisation potential (Skin sensitisation study): did not show any skin sensitisation potential | log KOW [9]: 0.399 | Radioactivity in the non‐dissolved fractions (Incubation of; 2.2 mg/L): ≤ 5.5% | 3‐NOP concentration remaining at t = 24 h (Incubation of; 2.2 mg/L, anaerobic): 0% | Radioactivity in the non‐dissolved fractions (Incubation of; 23 mg/L): 7% | 3‐NOP concentration remaining at t = 24 h (Incubation of; 23 mg/L, anaerobic): < 0.1% | Radioactivity in the trapped gas phases (Incubation of; 23 or 2.2 mg/L, up to 24 h at 38°C, anaerobic, pH about 6.2): ≤ 0.1 % of the total radioactivity | 3‐NOP concentration remaining (Incubation of; after 6 h): 54% | 3‐NOP concentration remaining (Incubation of; after 12 h): 6% | Abiotic degradation of 3‐NOP to propane‐1,3‐diol (Incubation of; control samples (no or only minor)): 9.8%
